Source: ChEMBL document CHEMBL4265940, “Synthesis of scutellarein derivatives with antiproliferative activity and selectivity through the intrinsic pathway” (Eur J Med Chem, 2018)
The source made the active and inactive calls. No cut-off for these calls is given here.

What was measured:
A549 = assay: Antiproliferative activity against human A549 cells after 72 hrs by MTT assay; assay type: functional, cell-based; details: A549, 72 h
Outline: (§1)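 Log-phase tumour cells seeded and held 24 h at 37 °C in humidified 5% CO2, then exposed to test agents for 72 h. MTT (5 mg/mL stock) added for a further 4 h, formazan dissolved in DMSO with 10 min shaking at room temperature, optical density read, IC50 calculated.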

MCF7 [1] = assay: Antiproliferative activity against human MCF7 cells after 72 hrs by MTT assay; assay type: functional, cell-based; details: MCF7, 72 h; outline: as §1
Bel-7402 = assay: Antiproliferative activity against human Bel7402 cells after 72 hrs by MTT assay; assay type: functional, cell-based; details: Bel-7402, 72 h; outline: as §1
L02 = assay: Cytotoxicity against human LO2 cells assessed as decrease in cell viability after 72 hrs by MTT assay; assay type: cell-based; details: L02, 72 h
Outline: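 L-O2 normal human liver cells tested for growth inhibition by MTT. Formazan was dissolved in DMSO and optical density read. IC50 values were derived.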

MCF7 [2] = assay: Cell cycle arrest in human MCF7 cells assessed as accumulation at G1 phase at 0.75 uM after 48 hrs by propidium iodide staining based flow cytometry (reference value: 41.49%); assay type: functional
MCF7 [3] = assay: Cell cycle arrest in human MCF7 cells assessed as accumulation at G2/M phase at 0.75 uM after 48 hrs by propidium iodide staining based flow cytometry (reference value: 22.40%); assay type: functional
MCF7 [4] = assay: Cell cycle arrest in human MCF7 cells assessed as accumulation at S phase at 0.75 uM after 48 hrs by propidium iodide staining based flow cytometry (reference value: 36.11%); assay type: functional
MCF7 [5] = assay: Cell cycle arrest in human MCF7 cells assessed as accumulation at G1 phase at 1.5 uM after 48 hrs by propidium iodide staining based flow cytometry (reference value: 41.49%); assay type: functional
MCF7 [6] = assay: Cell cycle arrest in human MCF7 cells assessed as accumulation at G2/M phase at 1.5 uM after 48 hrs by propidium iodide staining based flow cytometry (reference value: 22.40%); assay type: functional
MCF7 [7] = assay: Cell cycle arrest in human MCF7 cells assessed as accumulation at S phase at 1.5 uM after 48 hrs by propidium iodide staining based flow cytometry (reference value: 36.11%); assay type: functional
MCF7 [8] = assay: Cell cycle arrest in human MCF7 cells assessed as accumulation at G1 phase at 3 uM after 48 hrs by propidium iodide staining based flow cytometry (reference value: 41.49%); assay type: functional
MCF7 [9] = assay: Cell cycle arrest in human MCF7 cells assessed as accumulation at G2/M phase at 3 uM after 48 hrs by propidium iodide staining based flow cytometry (reference value: 22.40%); assay type: functional
MCF7 [10] = assay: Cell cycle arrest in human MCF7 cells assessed as accumulation at S phase at 3 uM after 48 hrs by propidium iodide staining based flow cytometry (reference value: 36.11%); assay type: functional
MCF7 [11] = assay: Cell cycle arrest in human MCF7 cells assessed as accumulation at G1 phase after 48 hrs by propidium iodide staining based flow cytometry; assay type: functional
MCF7 [12] = assay: Induction of apoptosis in human MCF7 cells assessed as viable cells at 0.75 uM after 48 hrs by Annexin V-FITC/PI staining based flow cytometry (reference value: 93.72%); assay type: functional; details: MCF7, 48 h, read-out: Activity
MCF7 [13] = assay: Induction of apoptosis in human MCF7 cells assessed as early apoptotic cells at 0.75 uM after 48 hrs by Annexin V-FITC/PI staining based flow cytometry (reference value: 4.10%); assay type: functional
MCF7 [14] = assay: Induction of apoptosis in human MCF7 cells assessed as late apoptotic cells at 0.75 uM after 48 hrs by Annexin V-FITC/PI staining based flow cytometry (reference value: 1.99%); assay type: functional
MCF7 [15] = assay: Induction of apoptosis in human MCF7 cells assessed as necrotic cells at 0.75 uM after 48 hrs by Annexin V-FITC/PI staining based flow cytometry (reference value: 0.19%); assay type: functional
MCF7 [16] = assay: Induction of apoptosis in human MCF7 cells assessed as viable cells at 1.5 uM after 48 hrs by Annexin V-FITC/PI staining based flow cytometry (reference value: 93.72%); assay type: functional; details: MCF7, 48 h, read-out: Activity
MCF7 [17] = assay: Induction of apoptosis in human MCF7 cells assessed as early apoptotic cells at 1.5 uM after 48 hrs by Annexin V-FITC/PI staining based flow cytometry (reference value: 4.10%); assay type: functional
MCF7 [18] = assay: Induction of apoptosis in human MCF7 cells assessed as late apoptotic cells at 1.5 uM after 48 hrs by Annexin V-FITC/PI staining based flow cytometry (reference value: 1.99%); assay type: functional
MCF7 [19] = assay: Induction of apoptosis in human MCF7 cells assessed as necrotic cells at 1.5 uM after 48 hrs by Annexin V-FITC/PI staining based flow cytometry (reference value: 0.19%); assay type: functional
MCF7 [20] = assay: Induction of apoptosis in human MCF7 cells assessed as viable cells at 3 uM after 48 hrs by Annexin V-FITC/PI staining based flow cytometry (reference value: 93.72%); assay type: functional; details: MCF7, 48 h, read-out: Activity
MCF7 [21] = assay: Induction of apoptosis in human MCF7 cells assessed as early apoptotic cells at 3 uM after 48 hrs by Annexin V-FITC/PI staining based flow cytometry (reference value: 4.10%); assay type: functional
MCF7 [22] = assay: Induction of apoptosis in human MCF7 cells assessed as late apoptotic cells at 3 uM after 48 hrs by Annexin V-FITC/PI staining based flow cytometry (reference value: 1.99%); assay type: functional
MCF7 [23] = assay: Induction of apoptosis in human MCF7 cells assessed as necrotic cells at 3 uM after 48 hrs by Annexin V-FITC/PI staining based flow cytometry (reference value: 0.19%); assay type: functional
MCF7 [24] = assay: Induction of apoptosis in human MCF7 cells after 48 hrs by Annexin V-FITC/PI staining based flow cytometry; assay type: functional, cell-based
MCF7 [25] = assay: Induction of mitochondrial membrane depolarization in human MCF7 cells assessed as collapse of mitochondrial membrane potential at 0.75 uM after 48 hrs by JC-1 staining based flow cytometry (reference value: 1.61%); assay type: functional
Outline: (§2)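 Log-phase MCF-7 cells treated at 0, 0.75, 1.5 and 3 µM for 48 h, washed with PBS, then stained with JC-1 in the dark per kit instructions. The percentage of cells with collapsed membrane potential was measured by flow cytometry relative to untreated control.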

MCF7 [26] = assay: Induction of mitochondrial membrane depolarization in human MCF7 cells assessed as collapse of mitochondrial membrane potential at 1.5 uM after 48 hrs by JC-1 staining based flow cytometry (reference value: 1.61%); assay type: functional; outline: as §2
MCF7 [27] = assay: Induction of mitochondrial membrane depolarization in human MCF7 cells assessed as collapse of mitochondrial membrane potential at 3 uM after 48 hrs by JC-1 staining based flow cytometry (reference value: 1.61%); assay type: functional; outline: as §2
MCF7 [28] = assay: Induction of mitochondrial membrane depolarization in human MCF7 cells after 48 hrs by JC-1 staining based flow cytometry; assay type: functional, cell-based; outline: as §2
MCF7 [29] = assay: Induction of apoptosis in human MCF7 cells assessed as upregulation of Bax after 48 hrs by Western blot analysis; assay type: functional, cell-based
Outline: (§3)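 MCF-7 cells treated 48 h at 0, 0.75, 1.5 and 3 µM, lysed, and spun at 14000 g for 10 min at 4 °C. Protein was measured by BCA and 25 µg lysate run on 12% SDS-PAGE, then transferred to nitrocellulose and blocked with 5% milk. Blots were probed overnight at 4 °C with monoclonal antibodies to Bcl-2, Bax, cyto-c, caspase-9, caspase-3 and GAPDH, with ECL detection.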

MCF7 [30] = assay: Induction of apoptosis in human MCF7 cells assessed as downregulation of Bcl-2 after 48 hrs by Western blot analysis; assay type: functional, cell-based; outline: as §3
MCF7 [31] = assay: Induction of apoptosis in human MCF7 cells assessed as increase in cytochrome c release at 0.75 to 3 uM after 48 hrs by Western blot analysis; assay type: functional, cell-based; outline: as §3
MCF7 [32] = assay: Induction of apoptosis in human MCF7 cells assessed as increase in caspase-9 level at 0.75 to 3 uM after 48 hrs by Western blot analysis; assay type: functional, cell-based; outline: as §3
MCF7 [33] = assay: Induction of apoptosis in human MCF7 cells assessed as increase in caspase-3 level at 0.75 to 3 uM after 48 hrs by Western blot analysis; assay type: functional, cell-based; outline: as §3

O=C(OCCCCOc1ccc(-c2cc(=O)c3c(O)c(O)c(O)cc3o2)cc1)c1ccc(N(CCCl)CCCl)cc1
IC50 (A549): 21.5 µM
IC50 (MCF7 [1]): 3.55 µM
IC50 (Bel-7402): 9.07 µM
IC50 (L02): > 50 µM

O=C(OCCCCOc1ccc(-c2cc(=O)c3c(O)c4c(cc3o2)OCCO4)cc1)c1ccc(N(CCCl)CCCl)cc1
IC50 (A549): > 50 µM
IC50 (MCF7 [1]): > 50 µM
IC50 (Bel-7402): 37.6 µM
IC50 (L02): > 50 µM

COc1cc2oc(-c3ccc(OCCCCCOC(=O)c4ccc(N(CCCl)CCCl)cc4)cc3)cc(=O)c2c(O)c1OC
IC50 (A549): > 50 µM
IC50 (MCF7 [1]): > 50 µM
IC50 (Bel-7402): 32.5 µM
IC50 (L02): > 50 µM

O=C(O)CCCc1ccc(N(CCCl)CCCl)cc1 [CHLORAMBUCIL]
IC50 (A549): > 50 µM
IC50 (MCF7 [1]): > 50 µM
IC50 (Bel-7402): > 50 µM
IC50 (L02): > 50 µM

O=C(OCCCOc1ccc(-c2cc(=O)c3c(O)c4c(cc3o2)OCCO4)cc1)c1ccc(N(CCCl)CCCl)cc1
IC50 (A549): 44.5 µM
IC50 (MCF7 [1]): 45 µM
IC50 (Bel-7402): > 50 µM
IC50 (L02): > 50 µM

O=C(OCCCCCOc1ccc(-c2cc(=O)c3c(O)c(O)c(O)cc3o2)cc1)c1ccc(N(CCCl)CCCl)cc1
IC50 (A549): 23.5 µM
IC50 (MCF7 [1]): 4.78 µM
IC50 (Bel-7402): 4.59 µM
IC50 (L02): > 50 µM

O=c1[nH]cc(F)c(=O)[nH]1 [FLUOROURACIL]
IC50 (A549): 2.05 µM
IC50 (MCF7 [1]): 27.9 µM
IC50 (Bel-7402): 18.7 µM

COc1cc2oc(-c3ccc(OCCCCOC(=O)c4ccc(N(CCCl)CCCl)cc4)cc3)cc(=O)c2c(O)c1OC
IC50 (A549): 47.3 µM
IC50 (MCF7 [1]): > 50 µM
IC50 (Bel-7402): 25.7 µM
IC50 (L02): > 50 µM

COc1cc2oc(-c3ccc(OCCCOC(=O)c4ccc(N(CCCl)CCCl)cc4)cc3)cc(=O)c2c(O)c1OC
IC50 (A549): > 50 µM
IC50 (MCF7 [1]): > 50 µM
IC50 (Bel-7402): 27.8 µM
IC50 (L02): > 50 µM

O=C(OCCCCCOc1ccc(-c2cc(=O)c3c(O)c4c(cc3o2)OCCO4)cc1)c1ccc(N(CCCl)CCCl)cc1
IC50 (A549): > 50 µM
IC50 (MCF7 [1]): 34.7 µM
IC50 (Bel-7402): 45.7 µM
IC50 (L02): > 50 µM

O=C(OCCCOc1ccc(-c2cc(=O)c3c(O)c(O)c(O)cc3o2)cc1)c1ccc(N(CCCl)CCCl)cc1
IC50 (A549): > 50 µM
IC50 (MCF7 [1]): 1.5 µM
IC50 (Bel-7402): 7.96 µM
IC50 (L02): > 50 µM
Activity (MCF7 [2]): 44.16%
Activity (MCF7 [3]): 21.17%
Activity (MCF7 [4]): 34.67%
Activity (MCF7 [5]): 50.99%
Activity (MCF7 [6]): 18.56%
Activity (MCF7 [7]): 30.44%
Activity (MCF7 [8]): 59.49%
Activity (MCF7 [9]): 11.47%
Activity (MCF7 [10]): 29.04%
Activity (MCF7 [11]): Dose-dependent effect
viability at 0.75 µM (MCF7 [12]): 83.8%
Activity (MCF7 [13]): 12.07%
Activity (MCF7 [14]): 3.92%
Activity (MCF7 [15]): 0.17%
viability at 1.5 µM (MCF7 [16]): 68.8%
Activity (MCF7 [17]): 19.85%
Activity (MCF7 [18]): 9.46%
Activity (MCF7 [19]): 1.85%
viability at 3 µM (MCF7 [20]): 31.5%
Activity (MCF7 [21]): 38.48%
Activity (MCF7 [22]): 26.73%
Activity (MCF7 [23]): 3.26%
Activity (MCF7 [24]): Dose-dependent effect
Activity (MCF7 [25]): 19.61%
Activity (MCF7 [26]): 43.48%
Activity (MCF7 [27]): 64.8%
Activity (MCF7 [28]): Dose-dependent effect
Activity (MCF7 [29]): Dose-dependent effect
Activity (MCF7 [30]): Dose-dependent effect
Activity (MCF7 [31]): Active
Activity (MCF7 [32]): Active
Activity (MCF7 [33]): Active
